Measured values as given in ChEMBL document CHEMBL4364301 (Eur J Med Chem, 2019).

Key:
Type in all cases: functional
[1] = system: LNCaP; test: Antiproliferative activity against human LNCAP cells assessed as reduction in cell growth incubated for 96 hrs by propidium iodide based 2D monolayer assay
How it was run: (§1)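 After 24 h recovery, compound in medium or medium alone (control wells) was added at 10 half-log concentrations from 0.0032 to 100 µM, in triplicate, with at most 0.3% DMSO. After 96 h, wells were PBS-washed, stained with 7 µg/ml PI and 0.1% Triton X-100, and fluorescence read at 530/620 nm. IC50 came from a 4-parameter fit, geometric mean.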

[2] = system: LNCaP; test: Antiproliferative activity against human LNCAP cells assessed as T/C value at 3.2 x 10^-3 uM incubated for 96 hrs by propidium iodide based 2D monolayer assay
How it was run: as §1, with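 “Cells were kept in RPMI 1640 with 25 mM HEPES, 10% FCS and gentamicin at 37 °C under 5% CO2, and plated at 4,000-20,000 cells/well. After 24” for “After 24”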

[3] = system: CWR22R; test: Antiproliferative activity against human 22Rv1 cells assessed as T/C value at 1 x 10^-2 uM incubated for 96 hrs by propidium iodide based 2D monolayer assay
How it was run: as §1, with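 “Cells were kept in RPMI 1640 with 25 mM HEPES, 10% FCS and gentamicin at 37 °C under 5% CO2, and plated at 4,000-20,000 cells/well. After 24” for “After 24”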

[4] = system: CWR22R; test: Antiproliferative activity against human 22Rv1 cells assessed as T/C value at 1 uM incubated for 96 hrs by propidium iodide based 2D monolayer assay
How it was run: as §1, with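 “Cells were kept in RPMI 1640 with 25 mM HEPES, 10% FCS and gentamicin at 37 °C under 5% CO2, and plated at 4,000-20,000 cells/well. After 24” for “After 24”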

[5] = system: VCaP; test: Antiproliferative activity against human VCaP cells assessed as reduction in cell growth incubated for 96 hrs by propidium iodide based 2D monolayer assay
How it was run: (§2)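 VCaP cells in RPMI 1640 with 10% FCS at 37 °C, 5% CO2, seeded 4,000–20,000 cells/well and left 24 h before dosing. Compounds from DMSO stocks were diluted in half-log steps in medium, 10 concentrations 0.0032–100 μM, triplicate wells, max 0.3% DMSO. After 96 h, cells were washed, stained with 7 μg/ml propidium iodide plus 0.1% Triton X-100 for 1–2 h at room temperature, and fluorescence read at ex 530/em 620 nm.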

[6] = system: VCaP; test: Antiproliferative activity against human VCaP cells assessed as T/C value at 3.2 x 10^-3 uM incubated for 96 hrs by propidium iodide based 2D monolayer assay; how it was run: as §2
[7] = system: DU-145; test: Antiproliferative activity against human DU145 cells assessed as T/C value at 3.2 x 10^-3 uM incubated for 96 hrs by propidium iodide based 2D monolayer assay; how it was run: as §1
[8] = system: LNCaP; test: Antiproliferative activity against human LNCAP cells assessed as T/C value at 1 x 10^-1 uM incubated for 96 hrs by propidium iodide based 2D monolayer assay
How it was run: as §1, with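 “Cells were kept in RPMI 1640 with 25 mM HEPES, 10% FCS and gentamicin at 37 °C under 5% CO2, and plated at 4,000-20,000 cells/well. After 24” for “After 24”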

[9] = system: CWR22R; test: Antiproliferative activity against human 22Rv1 cells assessed as T/C value at 1 x 10^-1 uM incubated for 96 hrs by propidium iodide based 2D monolayer assay
How it was run: as §1, with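 “Cells were kept in RPMI 1640 with 25 mM HEPES, 10% FCS and gentamicin at 37 °C under 5% CO2, and plated at 4,000-20,000 cells/well. After 24” for “After 24”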

[10] = system: VCaP; test: Antiproliferative activity against human VCaP cells assessed as T/C value at 1 x 10^-1 uM incubated for 96 hrs by propidium iodide based 2D monolayer assay
How it was run: as §1, with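 “Cells were kept in RPMI 1640 with 25 mM HEPES, 10% FCS and gentamicin at 37 °C under 5% CO2, and plated at 4,000-20,000 cells/well. After 24” for “After 24”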

[11] = system: DU-145; test: Antiproliferative activity against human DU145 cells assessed as T/C value at 1 x 10^2 uM incubated for 96 hrs by propidium iodide based 2D monolayer assay
How it was run: as §1, with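 “Cells were kept in RPMI 1640 with 25 mM HEPES, 10% FCS and gentamicin at 37 °C under 5% CO2, and plated at 4,000-20,000 cells/well. After 24” for “After 24”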

[12] = system: DU-145; test: Antiproliferative activity against human DU145 cells assessed as T/C value at 1 uM incubated for 96 hrs by propidium iodide based 2D monolayer assay; how it was run: as §1
[13] = system: LNCaP; test: Antiproliferative activity against human LNCAP cells assessed as T/C value at 3.2 uM incubated for 96 hrs by propidium iodide based 2D monolayer assay
How it was run: as §1, with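 “Cells were kept in RPMI 1640 with 25 mM HEPES, 10% FCS and gentamicin at 37 °C under 5% CO2, and plated at 4,000-20,000 cells/well. After 24” for “After 24”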

[14] = system: DU-145; test: Antiproliferative activity against human DU145 cells assessed as T/C value at 1 x 10^-1 uM incubated for 96 hrs by propidium iodide based 2D monolayer assay; how it was run: as §1
[15] = system: LNCaP; test: Antiproliferative activity against human LNCAP cells assessed as T/C value at 1 uM incubated for 96 hrs by propidium iodide based 2D monolayer assay
How it was run: as §1, with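 “Cells were kept in RPMI 1640 with 25 mM HEPES, 10% FCS and gentamicin at 37 °C under 5% CO2, and plated at 4,000-20,000 cells/well. After 24” for “After 24”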

[16] = system: VCaP; test: Antiproliferative activity against human VCaP cells assessed as T/C value at 3.2 x 10^-2 uM incubated for 96 hrs by propidium iodide based 2D monolayer assay; how it was run: as §2
[17] = system: CWR22R; test: Antiproliferative activity against human 22Rv1 cells assessed as T/C value at 3.2 x 10^-2 uM incubated for 96 hrs by propidium iodide based 2D monolayer assay
How it was run: as §1, with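 “Cells were kept in RPMI 1640 with 25 mM HEPES, 10% FCS and gentamicin at 37 °C under 5% CO2, and plated at 4,000-20,000 cells/well. After 24” for “After 24”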

[18] = system: DU-145; test: Antiproliferative activity against human DU145 cells assessed as reduction in cell growth incubated for 96 hrs by propidium iodide based 2D monolayer assay; conditions: DU-145, 96 h; how it was run: as §1
[19] = system: VCaP; test: Antiproliferative activity against human VCaP cells assessed as T/C value at 1 uM incubated for 96 hrs by propidium iodide based 2D monolayer assay
How it was run: as §1, with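 “Cells were kept in RPMI 1640 with 25 mM HEPES, 10% FCS and gentamicin at 37 °C under 5% CO2, and plated at 4,000-20,000 cells/well. After 24” for “After 24”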

[20] = system: VCaP; test: Antiproliferative activity against human VCaP cells assessed as T/C value at 3.2 x 10^-1 uM incubated for 96 hrs by propidium iodide based 2D monolayer assay; how it was run: as §2
[21] = system: DU-145; test: Antiproliferative activity against human DU145 cells assessed as T/C value at 1 x 10^-2 uM incubated for 96 hrs by propidium iodide based 2D monolayer assay; how it was run: as §1
[22] = system: VCaP; test: Antiproliferative activity against human VCaP cells assessed as T/C value at 1 x 10^-2 uM incubated for 96 hrs by propidium iodide based 2D monolayer assay
How it was run: as §1, with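 “Cells were kept in RPMI 1640 with 25 mM HEPES, 10% FCS and gentamicin at 37 °C under 5% CO2, and plated at 4,000-20,000 cells/well. After 24” for “After 24”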

[23] = system: VCaP; test: Antiproliferative activity against human VCaP cells assessed as T/C value at 1 x 10^2 uM incubated for 96 hrs by propidium iodide based 2D monolayer assay
How it was run: as §1, with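 “Cells were kept in RPMI 1640 with 25 mM HEPES, 10% FCS and gentamicin at 37 °C under 5% CO2, and plated at 4,000-20,000 cells/well. After 24” for “After 24”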

[24] = system: CWR22R; test: Antiproliferative activity against human 22Rv1 cells assessed as T/C value at 3.2 x 10^-3 uM incubated for 96 hrs by propidium iodide based 2D monolayer assay
How it was run: as §1, with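 “Cells were kept in RPMI 1640 with 25 mM HEPES, 10% FCS and gentamicin at 37 °C under 5% CO2, and plated at 4,000-20,000 cells/well. After 24” for “After 24”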

[25] = system: LNCaP; test: Antiproliferative activity against human LNCAP cells assessed as T/C value at 3.2 x 10^-2 uM incubated for 96 hrs by propidium iodide based 2D monolayer assay
How it was run: as §1, with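 “Cells were kept in RPMI 1640 with 25 mM HEPES, 10% FCS and gentamicin at 37 °C under 5% CO2, and plated at 4,000-20,000 cells/well. After 24” for “After 24”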

[26] = system: VCaP; test: Antiproliferative activity against human VCaP cells assessed as T/C value at 1 x 10^1 uM incubated for 96 hrs by propidium iodide based 2D monolayer assay
How it was run: as §1, with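 “Cells were kept in RPMI 1640 with 25 mM HEPES, 10% FCS and gentamicin at 37 °C under 5% CO2, and plated at 4,000-20,000 cells/well. After 24” for “After 24”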

[27] = system: CWR22R; test: Antiproliferative activity against human 22Rv1 cells assessed as T/C value at 3.2 x 10^1 uM incubated for 96 hrs by propidium iodide based 2D monolayer assay
How it was run: as §1, with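 “Cells were kept in RPMI 1640 with 25 mM HEPES, 10% FCS and gentamicin at 37 °C under 5% CO2, and plated at 4,000-20,000 cells/well. After 24” for “After 24”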

[28] = system: LNCaP; test: Antiproliferative activity against human LNCAP cells assessed as T/C value at 1 x 10^2 uM incubated for 96 hrs by propidium iodide based 2D monolayer assay
How it was run: as §1, with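 “Cells were kept in RPMI 1640 with 25 mM HEPES, 10% FCS and gentamicin at 37 °C under 5% CO2, and plated at 4,000-20,000 cells/well. After 24” for “After 24”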

[29] = system: VCaP; test: Antiproliferative activity against human VCaP cells assessed as T/C value at 3.2 x 10^1 uM incubated for 96 hrs by propidium iodide based 2D monolayer assay; how it was run: as §2
[30] = system: CWR22R; test: Antiproliferative activity against human 22Rv1 cells assessed as T/C value at 1 x 10^1 uM incubated for 96 hrs by propidium iodide based 2D monolayer assay
How it was run: as §1, with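 “Cells were kept in RPMI 1640 with 25 mM HEPES, 10% FCS and gentamicin at 37 °C under 5% CO2, and plated at 4,000-20,000 cells/well. After 24” for “After 24”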

[31] = system: CWR22R; test: Antiproliferative activity against human 22Rv1 cells assessed as T/C value at 3.2 x 10^-1 uM incubated for 96 hrs by propidium iodide based 2D monolayer assay
How it was run: as §1, with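 “Cells were kept in RPMI 1640 with 25 mM HEPES, 10% FCS and gentamicin at 37 °C under 5% CO2, and plated at 4,000-20,000 cells/well. After 24” for “After 24”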

[32] = system: DU-145; test: Antiproliferative activity against human DU145 cells assessed as T/C value at 3.2 x 10^-1 uM incubated for 96 hrs by propidium iodide based 2D monolayer assay; how it was run: as §1

## CC(O)(CSc1cc(C(F)(F)F)cc(C(F)(F)F)c1)C(=O)Nc1cccc(C(F)(F)C(F)(F)F)c1 (racemic)
[1]
  IC50: 3.9 µM
  IC70: 4.68 µM
[2]
  T/C: 90%
[3]
  T/C: 109%
[4]
  T/C: 107%
[5]
  IC50: 8.6 µM
  IC70: 11.7 µM
[6]
  T/C: 104%
[7]
  T/C: 117%
[8]
  T/C: 97%
[9]
  T/C: 106%
[10]
  T/C: 115%
[11]
  T/C: 2%
[12]
  T/C: 134%
[13]
  T/C: 72%
[14]
  T/C: 135%
[15]
  T/C: 107%
[16]
  T/C: 98%
[17]
  T/C: 112%
[18]
  IC50: 8.9 µM
  IC70: 9.6 µM
[19]
  T/C: 93%
[20]
  T/C: 109%
[21]
  T/C: 121%
[22]
  T/C: 107%
[23]
  T/C: 11%
[24]
  T/C: 104%
[25]
  T/C: 99%
[26]
  T/C: 38%
[27]
  T/C: 7%
[28]
  T/C: 7%
[29]
  T/C: 20%
[30]
  T/C: 9%
[31]
  T/C: 107%
[32]
  T/C: 135%
